Experimental data taken from ChEMBL document CHEMBL1151981, “Bioactive pyridine-N-oxide disulfides from Allium stipitatum” (J Nat Prod, 2009).
In brackets after ≈: the same amount, converted by molar mass. Activity calls are given as the source filed them. The rule behind the calls is not given here.

Tests used:
[1] = test system: Mycobacterium tuberculosis; assay: Antibacterial activity against Mycobacterium tuberculosis infected in GKO C57BL/6 mouse assessed as bacterial number in spleen at 25 mg/kg/day administered 14 days postinfection via oral gavage for nine consecutive days measured on day 24 postinfection; type: functional
Outline: (§1)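 Female GKO C57BL/6 mice, 8–10 weeks old, infected by low-dose aerosol with M. tuberculosis Erdman (50–100 CFU uptake confirmed day 1). Daily oral gavage in 0.5% methyl cellulose from day 14 for nine consecutive days; isoniazid given at 25 mg/kg/day. Five mice per group, with untreated and pretreatment controls. Lung and spleen CFU log-transformed; one-way ANOVA with Tukey test.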

[2] = test system: Mycolicibacterium smegmatis; assay: Antibacterial activity against Mycobacterium smegmatis after 72 hrs; type: functional
Outline: (§2)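 Fast-growing mycobacteria obtained from NCTC; cultures grown on Columbia blood agar with 7% defibrinated horse blood at 37 °C for 72 h before MIC determination. Ethambutol and isoniazid served as positive controls.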

[3] = test system: Mycobacterium tuberculosis; assay: Antibacterial activity against Mycobacterium tuberculosis infected in GKO C57BL/6 mouse assessed as bacterial number in lung at 25 mg/kg/day administered 14 days postinfection via oral gavage for nine consecutive days measured on day 24 postinfection; type: functional; outline: as §1
[4] = test system: Mycolicibacterium fortuitum; assay: Antibacterial activity against Mycobacterium fortuitum after 72 hrs; type: functional; outline: as §2
Mycolicibacterium phlei = assay: Antibacterial activity against Mycobacterium phlei after 72 hrs; type: functional; outline: as §2
Staphylococcus aureus [5] = assay: Antibacterial activity against Staphylococcus aureus EMRSA15 after 72 hrs; type: functional; settings: EMRSA15, 72 h
Outline: (§3)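 S. aureus strains tested in a MIC assay; norfloxacin and oxacillin used as positive controls.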

Staphylococcus aureus [6] = assay: Antibacterial activity against tetracycline-effluxing Staphylococcus aureus XU212 after 72 hrs; type: functional; settings: XU212, 72 h; outline: as §3
Staphylococcus aureus [7] = assay: Antibacterial activity against Staphylococcus aureus SA1199B overexpressing NorA efflux pump after 72 hrs; type: functional
[8] = test system: Mycobacterium tuberculosis; assay: Upregulation of Rv1335 RNA expression in Mycobacterium tuberculosis H37Rv ATCC 27294 at 2 to 10 ug/ml after 6 hrs by microarray analysis; type: functional, organism-based
Outline: (§4)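 H37Rv grown in 7H9 with 0.2% glycerol, 0.5% BSA fraction V, 0.05% Tween 80, 0.08% NaCl and 0.2% glucose to OD650 0.3. Treated with 2, 5 or 10 µg/mL compound, or matching DMSO, for 6 h. RNA isolated, labelled cDNA hybridised to microarrays. Predictive genes found by class prediction analysis.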

[9] = test system: Mycobacterium tuberculosis; assay: Upregulation of Rv0331 RNA expression in Mycobacterium tuberculosis H37Rv ATCC 27294 at 2 to 10 ug/ml after 6 hrs by microarray analysis; type: functional, organism-based; outline: as §4
[10] = test system: Mycobacterium tuberculosis; assay: Upregulation of Rv3463 RNA expression in Mycobacterium tuberculosis H37Rv ATCC 27294 at 2 to 10 ug/ml after 6 hrs by microarray analysis; type: functional, organism-based; outline: as §4
[11] = test system: Mycobacterium tuberculosis; assay: Effect on trxC RNA expression in Mycobacterium tuberculosis H37Rv ATCC 27294 at 2 to 10 ug/ml after 6 hrs by microarray analysis; type: functional, organism-based; outline: as §4
[12] = test system: Mycobacterium tuberculosis; assay: Upregulation of clpB RNA expression in Mycobacterium tuberculosis H37Rv ATCC 27294 at 2 to 10 ug/ml after 6 hrs by microarray analysis; type: functional, organism-based; outline: as §4
[13] = test system: Mycobacterium tuberculosis; assay: Effect on trxB2 RNA expression in Mycobacterium tuberculosis H37Rv ATCC 27294 at 2 to 10 ug/ml after 6 hrs by microarray analysis; type: functional, organism-based; outline: as §4
[14] = test system: Mycobacterium tuberculosis; assay: Upregulation of hsp RNA expression in Mycobacterium tuberculosis H37Rv ATCC 27294 at 2 to 10 ug/ml after 6 hrs by microarray analysis; type: functional, organism-based; outline: as §4
[15] = test system: Mycobacterium tuberculosis; assay: Upregulation of Rv1334 RNA expression in Mycobacterium tuberculosis H37Rv ATCC 27294 at 2 to 10 ug/ml after 6 hrs by microarray analysis; type: functional, organism-based; outline: as §4
[16] = test system: Mycobacterium tuberculosis; assay: Upregulation of Rv3054c RNA expression in Mycobacterium tuberculosis H37Rv ATCC 27294 at 2 to 10 ug/ml after 6 hrs by microarray analysis; type: functional, organism-based; outline: as §4
[17] = test system: Mycobacterium tuberculosis; assay: Upregulation of sigH RNA expression in Mycobacterium tuberculosis H37Rv ATCC 27294 at 2 to 10 ug/ml after 6 hrs by microarray analysis; type: functional, organism-based; outline: as §4
[18] = test system: Mycobacterium tuberculosis; assay: Upregulation of dnaK RNA expression in Mycobacterium tuberculosis H37Rv ATCC 27294 at 2 to 10 ug/ml after 6 hrs by microarray analysis; type: functional, organism-based; outline: as §4
[19] = test system: Mycobacterium tuberculosis; assay: Upregulation of dnaJ RNA expression in Mycobacterium tuberculosis H37Rv ATCC 27294 at 2 to 10 ug/ml after 6 hrs by microarray analysis; type: functional, organism-based; outline: as §4

For `NNC(=O)c1ccncc1` [ISONIAZID], the log10cfu [1] was 2.16, the MIC [2] was 0.25 µg/mL (≈ 1.82 µM) and the log10cfu [3] was 5.33. It also gave an MIC [4] of 0.25 µg/mL (≈ 1.82 µM) and an MIC (Mycolicibacterium phlei) of 128 µg/mL (≈ 933 µM).

Compound `CSSc1ccccn1` has an MIC (Staphylococcus aureus [5]) of 2 µg/mL (≈ 12.7 µM), an MIC [2] of 8 µg/mL (≈ 50.9 µM) and an MIC (Staphylococcus aureus [6]) of 4 µg/mL (≈ 25.4 µM). For the same compound, the MIC (Staphylococcus aureus [7]) was 2 µg/mL (≈ 12.7 µM), the MIC [4] was 8 µg/mL (≈ 50.9 µM) and the MIC (Mycolicibacterium phlei) was 16 µg/mL (≈ 102 µM).

For `CC1=CC(=O)c2ccccc2C1=O`, the Activity [8] was “Active”, the Activity [9] was “Active” and the Activity [10] was “Active”. For the same compound, the Activity [11] was “Active”, the Activity [12] was “Active” and the Activity [13] was “Active”. For the same compound, the Activity [14] was “Active”, the Activity [15] was “Active” and the Activity [16] was “Active”. For the same compound, the Activity [17] was “Active”, the Activity [18] was “Active” and the Activity [19] was “Active”.

`[O-][n+]1ccccc1SSc1cccc[n+]1[O-]` [DIPYRITHIONE] showed an MIC (Staphylococcus aureus [5]) of 0.5 µg/mL (≈ 1.98 µM), an MIC [2] of 16 µg/mL (≈ 63.4 µM) and an MIC (Staphylococcus aureus [6]) of 1 µg/mL (≈ 3.96 µM). The MIC (Staphylococcus aureus [7]) was 1 µg/mL (≈ 3.96 µM), the MIC [4] was 16 µg/mL (≈ 63.4 µM) and the MIC (Mycolicibacterium phlei) was 16 µg/mL (≈ 63.4 µM).

`CSSc1cccs1` showed an MIC (Staphylococcus aureus [5]) greater than 128 µg/mL, an MIC [2] of 64 µg/mL (≈ 394 µM) and an MIC (Staphylococcus aureus [6]) greater than 128 µg/mL. It also gave an MIC (Staphylococcus aureus [7]) of 128 µg/mL (≈ 789 µM), an MIC [4] greater than 128 µg/mL and an MIC (Mycolicibacterium phlei) greater than 128 µg/mL.

`Cc1onc(-c2ccccc2)c1C(=O)N[C@@H]1C(=O)N2[C@@H]1SC(C)(C)[C@@H]2C(=O)O` [OXACILLIN] gave an MIC (Staphylococcus aureus [5]) of 32 µg/mL (≈ 79.7 µM), an MIC (Staphylococcus aureus [6]) of 128 µg/mL (≈ 319 µM) and an MIC (Staphylococcus aureus [7]) of 0.25 µg/mL (≈ 0.623 µM).

`CSSc1ncccn1` gave an MIC (Staphylococcus aureus [5]) of 2 µg/mL (≈ 12.6 µM), an MIC [2] of 8 µg/mL (≈ 50.6 µM) and an MIC (Staphylococcus aureus [6]) of 4 µg/mL (≈ 25.3 µM). It also gave an MIC (Staphylococcus aureus [7]) of 2 µg/mL (≈ 12.6 µM), an MIC [4] of 8 µg/mL (≈ 50.6 µM) and an MIC (Mycolicibacterium phlei) of 16 µg/mL (≈ 101 µM).
